The source made the active and inactive calls. No cut-off for these calls is given here.
Columns and labels:
[1] = tested on: Klebsiella pneumoniae; assay: Potentiation of colistin-induced antibacterial activity against colistin resistant Klebsiella pneumoniae B9 assessed as colistin MIC at 5 uM incubated for 16 hrs by broth microdilution method; type: functional
Method in brief: (§1)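 Bacteria grown 6 h in CAMHB, diluted to 5×10^5 CFU/mL. Fixed adjuvant concentration added from DMSO stock; an undosed aliquot gives the colistin MIC alone. Colistin serially two-fold diluted in the compound-dosed suspension. MIC taken at 90% growth inhibition versus untreated wells. Fold change is colistin MIC alone over MIC with adjuvant. Duplicate, repeated at least twice.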

[2] = tested on: Klebsiella pneumoniae; assay: Antibacterial activity against Klebsiella pneumoniae B9 assessed as inhibition of bacterial growth incubated for 16 hrs by broth microdilution method; type: functional
Method in brief: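 Broth microdilution in CAMHB. Six-hour culture diluted to 5×10^5 CFU/mL, compound added from DMSO stock, two-fold serial dilution. MIC is the lowest concentration giving 90% growth inhibition versus untreated wells. Run in duplicate, repeated at least twice.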

[3] = tested on: Klebsiella pneumoniae; assay: Potentiation of colistin-induced antibacterial activity against colistin-resistant Klebsiella pneumoniae B9 assessed as colistin MIC at 3 uM incubated for 16 hrs by broth microdilution method; type: functional; method in brief: as §1
[4] = tested on: Escherichia coli; assay: Potentiation of colistin-induced antimicrobial activity against colistin resistant Escherichia coli 25922 harbouring mcr-1 gene assessed as colistin MIC at 5 uM incubated for 16 hrs by broth microdilution method; type: functional; method in brief: as §1
[5] = tested on: Pseudomonas aeruginosa; assay: Potentiation of colistin-induced antimicrobial activity against colistin-resistant Pseudomonas aeruginosa TRPA 162 assessed as colistin MIC at 5 uM incubated for 16 hrs by broth microdilution method; type: functional; method in brief: as §1
[6] = tested on: Klebsiella pneumoniae; assay: Potentiation of colistin-induced antibacterial activity against colistin-resistant Klebsiella pneumoniae B9 assessed as fold change in colistin MIC at 5 uM incubated for 16 hrs by broth microdilution method; type: functional; method in brief: as §1
[7] = tested on: Klebsiella pneumoniae; assay: Potentiation of colistin-induced antibacterial activity against colistin-resistant Klebsiella pneumoniae B9 assessed as colistin MIC at 1 uM incubated for 16 hrs by broth microdilution method; type: functional; method in brief: as §1
[8] = tested on: Klebsiella pneumoniae; assay: Potentiation of colistin-induced antibacterial activity against colistin resistant Klebsiella pneumoniae F9 assessed as colistin MIC at 5 uM incubated for 16 hrs by broth microdilution method; type: functional; method in brief: as §1
[9] = tested on: Pseudomonas aeruginosa; assay: Antimicrobial activity against colistin resistant Pseudomonas aeruginosa TRPA 162 assessed as inhibition of microbial growth incubated for 16 hrs by broth microdilution method; type: functional, organism-based
Method in brief: (§2)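 Bacteria grown 6 h in cation-adjusted Mueller Hinton broth (CAMHB), subcultured to 5×10^5 CFU/mL. Compound added from DMSO stock and serially two-fold diluted in the culture. Incubated stationary at 37 °C for 16 h. MIC taken as the lowest concentration giving 90% growth inhibition versus untreated wells. Duplicate, repeated at least twice.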

[10] = tested on: Klebsiella pneumoniae; assay: Potentiation of colistin-induced antibacterial activity against colistin resistant Klebsiella pneumoniae C3 assessed as colistin MIC at 5 uM incubated for 16 hrs by broth microdilution method; type: functional; method in brief: as §1
[11] = tested on: Acinetobacter baumannii; assay: Antimicrobial activity against colistin resistant Acinetobacter baumannii 3941 assessed as inhibition of microbial growth incubated for 16 hrs by broth microdilution method; type: functional, organism-based; method in brief: as §2
[12] = tested on: Klebsiella pneumoniae; assay: Potentiation of colistin-induced antibacterial activity against colistin-resistant Klebsiella pneumoniae B9 assessed as fold change in colistin MIC at 3 uM incubated for 16 hrs by broth microdilution method; type: functional; method in brief: as §1
[13] = tested on: Escherichia coli; assay: Antimicrobial activity against colistin resistant Escherichia coli 25922 harbouring mcr-1 gene assessed as inhibition of microbial growth incubated for 16 hrs by broth microdilution method; type: functional, organism-based; method in brief: as §2
[14] = tested on: Klebsiella pneumoniae; assay: Potentiation of colistin-induced antibacterial activity against colistin resistant Klebsiella pneumoniae I2 assessed as colistin MIC at 5 uM incubated for 16 hrs by broth microdilution method; type: functional; method in brief: as §1
[15] = tested on: Klebsiella pneumoniae; assay: Potentiation of colistin-induced antibacterial activity against colistin resistant Klebsiella pneumoniae F2210291 harbouring mcr-1 gene assessed as colistin MIC at 5 uM incubated for 16 hrs by broth microdilution method; type: functional; method in brief: as §1
[16] = tested on: Acinetobacter baumannii; assay: Potentiation of colistin-induced antimicrobial activity against colistin resistant Acinetobacter baumannii 3941 assessed as assessed as colistin MIC at 5 uM incubated for 16 hrs by broth microdilution method; type: functional; method in brief: as §1
[17] = tested on: Klebsiella pneumoniae; assay: Potentiation of colistin-induced antibacterial activity against colistin-resistant Klebsiella pneumoniae B9 assessed as fold change in colistin MIC at 1 uM incubated for 16 hrs by broth microdilution method; type: functional; method in brief: as §1
[18] = tested on: Klebsiella pneumoniae; assay: Antibacterial activity against colistin resistant Klebsiella pneumoniae C3 assessed as inhibition of bacterial growth incubated for 16 hrs by broth microdilution method; type: functional, organism-based; method in brief: as §2
[19] = tested on: Klebsiella pneumoniae; assay: Antibacterial activity against colistin resistant Klebsiella pneumoniae I2 assessed as inhibition of bacterial growth incubated for 16 hrs by broth microdilution method; type: functional, organism-based; method in brief: as §2
[20] = tested on: Klebsiella pneumoniae; assay: Antibacterial activity against colistin resistant Klebsiella pneumoniae F9 assessed as inhibition of bacterial growth incubated for 16 hrs by broth microdilution method; type: functional, organism-based; method in brief: as §2
[21] = tested on: Klebsiella pneumoniae; assay: Antibacterial activity against colistin resistant Klebsiella pneumoniae F2210291 harbouring mcr-1 gene assessed as inhibition of bacterial growth incubated for 16 hrs by broth microdilution method; type: functional, organism-based; method in brief: as §2

Compound: O=C1Nc2cc(Br)ccc2/C1=C1/Nc2c(cccc2-c2ccccc2)/C1=N\O
- MIC [1]: > 16 µg/mL
- MIC [2]: > 200 µM

Compound: O=C1Nc2cc(Br)ccc2/C1=C1/Nc2ccccc2/C1=N\O [6BIO]
- MIC [1]: 1 µg/mL
- MIC [3]: 32 µg/mL
- MIC [2]: > 200 µM
- MIC [4]: 2 µg/mL
- MIC [5]: > 16 µg/mL
- fold change (FC) [6]: 512
- MIC [7]: > 64 µg/mL
- MIC [8]: 4 µg/mL
- Activity [9]: inactive
- MIC [10]: 4 µg/mL
- Activity [11]: inactive
- fold change (FC) [12]: 16
- Activity [13]: inactive
- MIC [14]: 8 µg/mL
- MIC [15]: 2 µg/mL
- MIC [16]: > 16 µg/mL

Compound: O=C1Nc2cc(Br)ccc2/C1=C1/Nc2c(F)cccc2/C1=N\O
- MIC [1]: 2 µg/mL
- MIC [3]: 2 µg/mL
- MIC [2]: > 200 µM
- MIC [4]: 2 µg/mL
- MIC [5]: > 16 µg/mL
- fold change (FC) [6]: 256
- MIC [7]: > 64 µg/mL
- MIC [8]: 4 µg/mL
- Activity [9]: inactive
- MIC [10]: 4 µg/mL
- Activity [11]: inactive
- fold change (FC) [12]: 256
- Activity [13]: inactive
- MIC [14]: 4 µg/mL
- MIC [15]: 2 µg/mL
- MIC [16]: > 16 µg/mL

Compound: O=C1Nc2ccccc2/C1=C1/Nc2c(Cl)cccc2/C1=N\O
- MIC [1]: > 16 µg/mL
- MIC [2]: > 200 µM

Compound: O=C1Nc2cc(Br)ccc2/C1=C1/Nc2c(Cl)cccc2/C1=N\O
- MIC [1]: 1 µg/mL
- MIC [3]: 2 µg/mL
- MIC [2]: > 200 µM
- MIC [4]: 2 µg/mL
- MIC [5]: > 16 µg/mL
- fold change (FC) [17]: 16
- fold change (FC) [6]: 512
- MIC [7]: 32 µg/mL
- MIC [8]: 4 µg/mL
- Activity [9]: inactive
- MIC [10]: 4 µg/mL
- Activity [11]: inactive
- fold change (FC) [12]: 256
- Activity [13]: inactive
- MIC [14]: 4 µg/mL
- MIC [15]: 2 µg/mL
- MIC [16]: > 16 µg/mL

Compound: O=C1Nc2cc(Br)ccc2/C1=C1/Nc2cc(Cl)c(Cl)cc2/C1=N\O
- MIC [1]: > 16 µg/mL
- MIC [2]: > 200 µM

Compound: O=C1Nc2cc(Br)ccc2/C1=C1/Nc2c(Cl)cc(Cl)cc2/C1=N\O
- MIC [1]: > 16 µg/mL
- MIC [2]: > 200 µM

Compound: COc1ccc2c(c1)NC(=O)/C2=C1\Nc2ccccc2\C1=N/O
- MIC [1]: > 16 µg/mL
- MIC [2]: > 200 µM

Compound: O=C1Nc2cc(Br)ccc2/C1=C1/Nc2ccc(Br)cc2/C1=N\O
- MIC [1]: 4 µg/mL
- MIC [2]: > 200 µM
- fold change (FC) [6]: 128

Compound: Cc1ccc2c(c1)C(=N\O)/C(=C1/C(=O)Nc3cc(Br)ccc31)N2
- MIC [1]: > 16 µg/mL

Compound: O=C1Nc2cc(Br)ccc2/C1=C1/Nc2c(Br)cccc2/C1=N\O
- MIC [1]: 1 µg/mL
- MIC [3]: 2 µg/mL
- MIC [2]: > 200 µM
- MIC [4]: 1 µg/mL
- MIC [5]: > 16 µg/mL
- fold change (FC) [17]: 16
- fold change (FC) [6]: 512
- MIC [7]: 32 µg/mL
- MIC [8]: 4 µg/mL
- Activity [9]: inactive
- MIC [10]: 4 µg/mL
- Activity [11]: inactive
- fold change (FC) [12]: 256
- Activity [13]: inactive
- MIC [14]: 4 µg/mL
- MIC [15]: 2 µg/mL
- MIC [16]: > 16 µg/mL

Compound: O=C1Nc2ccc(Cl)cc2/C1=C1/Nc2ccccc2/C1=N\O
- MIC [1]: > 16 µg/mL
- MIC [2]: > 200 µM

Compound: O=C1Nc2cc(Br)ccc2/C1=C1/Nc2ccc(C(F)(F)F)cc2/C1=N\O
- MIC [1]: 8 µg/mL
- MIC [2]: > 200 µM
- fold change (FC) [6]: 64

Compound: O=C1Nc2cc(C(F)(F)F)ccc2/C1=C1/Nc2ccccc2/C1=N\O
- MIC [1]: 8 µg/mL
- MIC [2]: > 200 µM
- fold change (FC) [6]: 64

Compound: O=C1Nc2ccc(Br)cc2/C1=C1/Nc2ccccc2/C1=N\O [INDIRUBIN 2]
- MIC [1]: > 16 µg/mL
- MIC [2]: > 200 µM

Compound: O=C1Nc2cc(Br)ccc2/C1=C1/Nc2cc(F)c(F)cc2/C1=N\O
- MIC [1]: 1 µg/mL
- MIC [3]: 4 µg/mL
- MIC [2]: > 200 µM
- fold change (FC) [6]: 512
- MIC [7]: > 64 µg/mL
- fold change (FC) [12]: 128

Compound: COLISTIN
- MIC [18]: 128 µg/mL
- MIC [2]: 512 µg/mL
- MIC [19]: 512 µg/mL
- MIC [9]: 1020 µg/mL
- MIC [11]: 1020 µg/mL
- MIC [13]: 16 µg/mL
- MIC [20]: 256 µg/mL
- MIC [21]: 16 µg/mL

Compound: O=C1Nc2cc(Br)ccc2/C1=C1/Nc2cc(Br)ccc2/C1=N\O
- MIC [1]: 8 µg/mL
- MIC [2]: > 200 µM
- fold change (FC) [6]: 64

Compound: O=C1Nc2cc(Br)ccc2/C1=C1/Nc2c(cccc2C(F)(F)F)/C1=N\O
- MIC [1]: 2 µg/mL
- MIC [3]: 4 µg/mL
- MIC [2]: > 200 µM
- fold change (FC) [6]: 256
- MIC [7]: 64 µg/mL
- fold change (FC) [12]: 128

Compound: O=C1Nc2c(Cl)cccc2/C1=C1/Nc2ccccc2/C1=N\O
- MIC [1]: > 16 µg/mL
- MIC [2]: > 200 µM

Compound: O=C1Nc2ccccc2/C1=C1/Nc2ccccc2/C1=N\O
- MIC [1]: > 16 µg/mL
- MIC [2]: > 200 µM

Compound: O=C1Nc2cc(Br)ccc2/C1=C1/Nc2ccc(-c3ccccc3)cc2/C1=N\O
- MIC [1]: > 16 µg/mL
- MIC [2]: > 200 µM

Compound: O=C1Nc2c(Br)cccc2/C1=C1/Nc2ccccc2/C1=N\O
- MIC [1]: > 16 µg/mL
- MIC [2]: > 200 µM

Compound: Cc1ccc2c(c1)NC(=O)/C2=C1\Nc2ccccc2\C1=N/O
- MIC [1]: > 16 µg/mL
- MIC [2]: > 200 µM

Compound: O=C1Nc2cc(Br)ccc2/C1=C1/Nc2ccc(F)cc2/C1=N\O
- MIC [1]: 2 µg/mL
- MIC [3]: 32 µg/mL
- MIC [2]: > 200 µM
- fold change (FC) [6]: 256
- MIC [7]: > 64 µg/mL
- fold change (FC) [12]: 16

Compound: O=C1Nc2cc(Br)ccc2/C1=C1/Nc2cc(F)ccc2/C1=N\O
- MIC [1]: > 16 µg/mL
- MIC [2]: > 200 µM

Compound: Cc1cccc2c1NC(=C1\C(=O)Nc3cc(Br)ccc31)/C2=N/O
- MIC [1]: 4 µg/mL
- MIC [2]: > 200 µM
- fold change (FC) [6]: 128

Compound: O=C1Nc2cc(F)ccc2/C1=C1/Nc2ccccc2/C1=N\O
- MIC [1]: > 16 µg/mL
- MIC [2]: > 200 µM

Compound: O=C1Nc2cc(Br)ccc2/C1=C1/Nc2ccc(Cl)cc2/C1=N\O
- MIC [1]: 2 µg/mL
- MIC [3]: 16 µg/mL
- MIC [2]: > 200 µM
- fold change (FC) [6]: 256
- MIC [7]: > 64 µg/mL
- fold change (FC) [12]: 32

Compound: O=C1Nc2cc(Cl)ccc2/C1=C1/Nc2ccccc2/C1=N\O
- MIC [1]: 4 µg/mL
- MIC [2]: > 200 µM
- fold change (FC) [6]: 128
